According to ChEMBL document CHEMBL3865803, “Bicyclic octahydrocyclohepta[b]pyrrol-4(1H)one derivatives as novel selective anti-hepatitis C virus agents” (Eur J Med Chem, 2016):

Legend:
[1] = Selectivity index, ratio of CC50 for human Huh7.5 cells to EC50 for HCV genotype 1b infected in human Huh7/Rep-Feo1b replicon cells; set-up: species or system Huh-7
Hepatitis C virus [2] = assay: Antiviral activity against HCV genotype 2a infected in human Huh7.5-FGR-JC1-Rluc2A replicon cells assessed as inhibition of viral RNA replication incubated for 48 hrs by luciferase reporter gene assay; format: functional, cell-based, Hepacivirus hominis; details: Huh-7, 48 h
Procedure, shortened: (§1)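 EC50 from concentration-response in replicon cells (gt1b firefly, gt2a Renilla luciferase reporter) maintained with G418. Compound added 12 h post-seeding (~1 × 10^4 cells/well), 48 h exposure, DMSO 1% final. Luciferase was compared with DMSO controls; the value is the mean ± SD of three independent 8-12 point quarter-log dilution series, calculated with CalcuSyn.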

Hepatitis C virus [3] = assay: Antiviral activity against HCV genotype 2a infected in human Huh7.5-FGR-JC1-Rluc2A replicon cells assessed as inhibition of viral RNA replication at 50 uM measured after 48 hrs by luciferase reporter gene assay relative to control; format: functional, Hepacivirus hominis; details: Huh-7, 48 h
Procedure, shortened: (§2)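 Replicon cells (gt1b firefly luciferase; gt2a Renilla luciferase) in DMEM/10% FBS with G418, ~1 × 10^4 cells/well, dosed 12 h after seeding with 50 µM compound or DMSO (1% final) for 48 h at 37 °C. Cells were PBS-washed and luciferase read; % inhibition was taken versus DMSO-treated cells, mean±SD, n=3.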

Hepatitis C virus [4] = assay: Antiviral activity against HCV genotype 1b infected in human Huh7/Rep-Feo1b replicon cells assessed as inhibition of viral RNA replication measured after 48 hrs by luciferase reporter gene assay; format: functional, cell-based, Hepacivirus hominis; details: Huh-7, 48 h; procedure, shortened: as §1
[5] = Selectivity index, ratio of CC50 for human Huh7.5 cells to EC50 for HCV genotype 2a infected in human Huh7.5-FGR-JC1-Rluc2A replicon cells; set-up: species or system Huh-7
Hepatitis C virus [6] = assay: Antiviral activity against HCV genotype 1b infected in human Huh7/Rep-Feo1b replicon cells assessed as inhibition of viral RNA replication at 50 uM measured after 48 hrs by luciferase reporter gene assay relative to control; format: functional, Hepacivirus hominis; details: Huh-7, 48 h; procedure, shortened: as §2
[7] = Cytotoxicity against human Huh7.5 cells measured after 48 hrs by MTS assay; format: toxicity, cell-based, Huh-7; details: for CC50 at 48 h: Huh7.5 cells; for Activity: huh-7, 48 h
Procedure, shortened: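 Parental Huh7.5 cells were treated 12 h after seeding with 8-10 dilutions of compound or DMSO (1% final) for 48 h at 37 °C. Viability was read by MTS bioreduction to formazan. CC50 is the concentration halving the MTS signal, mean ± SD of three independent experiments.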

EC50 (Hepatitis C virus [2]) [µM] | EC50 (Hepatitis C virus [4]) [µM] | Compound | Ratio CC50/EC50 [1] | inhibition at 50 µM (Hepatitis C virus [3]) [%] | Ratio CC50/EC50 [5] | inhibition at 50 µM (Hepatitis C virus [6]) [%] | CC50 at 48 h [7] [µM] | Activity [7] [%]
11.4 | 16.5 | O=C1CCCC[C@@H]2[C@H]1[C@@H](c1ccccc1)CN2S(=O)(=O)c1ccccc1 (racemic) | 12.1 | 88 | 17.6 | 78 | > 200 | 84
25.8 | 27.2 | CCOC(=O)[C@@H]1C[C@@H]2[C@@H](OC(C)=O)CCCC[C@@H]2N1S(=O)(=O)c1ccc(C)cc1 (racemic) | 7.3 | 73 | 7.7 | 60 | > 200 | –
12.4 | 24.1 | O=C1CCCC[C@H]2[C@H](N1)[C@@H](c1ccccc1)CN2Cc1ccccc1 (racemic) | >8.3 | 59 | >16.1 | 80 | > 200 | 98
8.2 | 11.6 | CCOC(=O)[C@@H]1C[C@@H]2NC(=O)CCCC[C@@H]2N1S(=O)(=O)c1ccc(C)cc1 (racemic) | 12.4 | 71 | 17.4 | 66 | 143 | 92
8.7 | 59.4 | CCOC(=O)[C@@H]1C[C@@H]2C(=O)CCCC[C@H]2N1S(=O)(=O)c1ccc(C)cc1 (racemic) | 3.4 | 91 | 22.9 | 51 | > 200 | –
14.2 | 49.1 | CCOC(=O)[C@@H]1C[C@]2(C)C(=O)CCCC[C@@H]2N1S(=O)(=O)c1ccc(C)cc1 (racemic) | 4.1 | 76 | 14.1 | 50 | > 200 | –
5.6 | 7.5 | O=C1CCCC[C@@H]2[C@H](C[C@H](Cc3ccccc3)N2Cc2ccccc2)N1 (racemic) | >6.6 | 99 | >8.8 | 82 | > 50 | 61
11.6 | 14.3 | CCOC(=O)[C@@H]1C[C@@H]2/C(=N/NC(N)=S)CCCC[C@@H]2N1S(=O)(=O)c1ccc(C)cc1 (racemic) | 14 | 58 | 17.3 | 66 | > 200 | –
27.6 | – | CCOC(=O)[C@@H]1C[C@@H]2[C@@H](O)CCCC[C@@H]2N1S(=O)(=O)c1ccc(C)cc1 (racemic) | – | 77 | 7.3 | 22 | > 200 | –
26.3 | – | Cc1ccc(S(=O)(=O)N2[C@H](C(=O)O)C[C@@H]3/C(=N/Nc4ccccc4)CCCC[C@@H]32)cc1 (racemic) | – | 81 | >7.6 | 25 | > 200 | –
14.3 | 14.9 | CCOC(=O)[C@@H]1C[C@@H]2C(=O)CCCC[C@@H]2N1C(=O)c1ccccc1 (racemic) | >13.4 | 95 | >13.9 | 59 | > 200 | –
23.8 | – | CCOC(=O)[C@@H]1C[C@@H]2C(=O)CCCC[C@@H]2N1S(=O)(=O)c1ccc(Cl)cc1 (racemic) | – | 60 | 8.4 | 32 | > 200 | –
15.3 | 25.3 | CCOC(=O)[C@@H]1C[C@@H]2/C(=N/O)CCCC[C@@H]2N1S(=O)(=O)c1ccc(C)cc1 (racemic) | 7.9 | 66 | 13.1 | 63 | > 200 | –
13 | 34.4 | CCOC(=O)[C@@H]1C[C@@H]2C(=O)CCCC[C@@H]2N1S(=O)(=O)c1ccc(C(C)(C)C)cc1 (racemic) | >5.8 | 94 | >15.4 | 49 | > 200 | –
– | 28.1 | Cc1ccc(S(=O)(=O)N2[C@H](C(=O)NCCc3ccccc3)C[C@@H]3C(=O)CCCC[C@@H]32)cc1 (racemic) | 5.4 | 48 | – | 66 | 153 | –

The remaining lines, values behind:

Compound | EC50 (Hepatitis C virus [2]) [µM] | EC50 (Hepatitis C virus [4]) [µM] | Ratio CC50/EC50 [1] | inhibition at 50 µM (Hepatitis C virus [3]) [%] | Ratio CC50/EC50 [5] | inhibition at 50 µM (Hepatitis C virus [6]) [%] | CC50 at 48 h [7] [µM] | Activity [7] [%]
Cc1ccc(S(=O)(=O)N2[C@H](C(N)=O)C[C@@H]3C(=O)CCCC[C@@H]32)cc1 (racemic) | – | – | – | 38 | – | – | > 200 | –
CCOC(=O)[C@@H](C)N1CC[C@H]2C(=O)CCCC[C@@H]21 | – | – | – | 38 | – | 24 | > 100 | 88
Cc1ccc(S(=O)(=O)N2[C@H](C(=O)O)C[C@@H]3C(=O)CCCC[C@@H]32)cc1 (racemic) | – | – | – | 42 | – | 14 | > 200 | –
CCOC(=O)[C@@H]1C[C@@H]2/C(=N/OCc3ccccc3)CCCC[C@@H]2N1S(=O)(=O)c1ccc(C)cc1 (racemic) | – | – | – | 30 | – | – | > 200 | –
COc1cccc([C@@H]2CN(Cc3ccccc3)[C@@H]3CCCCC(=O)N[C@H]32)c1 (racemic) | – | – | – | 54 | – | 59 | – | –
O=C1CCCC[C@@H]2[C@@H](N1)[C@H](c1cccc(F)c1)CN2Cc1ccccc1 (racemic) | – | – | – | 80 | – | 49 | – | –
Cc1ccc(S(=O)(=O)N2[C@H]3CCCCC(=O)[C@@]3(C)C[C@H]2C(=O)O)cc1 (racemic) | – | – | – | 33 | – | 41 | > 200 | –
O=C1CCCC[C@@H]2[C@@H]1[C@H](c1cccc(F)c1)CN2Cc1ccccc1 (racemic) | 1.6 | 11.7 | >4.2 | 97 | >31.8 | 83 | > 50 | 63
O=C1CCCC[C@H]2[C@H]1[C@@H](c1ccccc1)CN2Cc1ccccc1 (racemic) | 4.6 | 7.7 | 17.3 | 96 | 29.2 | 71 | 134 | 85
CC(C)(C)OC(=O)N1CC[C@H]2[C@H](C(=O)C1)[C@@H](c1ccccc1)CN2Cc1ccccc1 (racemic) | 4.47 | 9 | >5.5 | 99 | >11.2 | 94 | > 50 | 61
CCOC(=O)[C@@H]1C[C@@H]2C(=O)CCCC[C@@H]2N1S(=O)(=O)c1ccnn1C (racemic) | – | – | – | 17 | – | – | > 200 | –
CCOC(=O)[C@@H]1C[C@@H]2[C@@H](CCC[C@@H]2O)N1S(=O)(=O)c1ccc(C)cc1 (racemic) | – | – | – | 45 | – | 38 | > 150 | 93
Cc1ccc(S(=O)(=O)N2[C@H](C(=O)N3CCOCC3)C[C@@H]3C(=O)CCCC[C@@H]32)cc1 (racemic) | – | – | – | 12 | – | 19 | > 200 | –
CCNC(=O)[C@@H]1C[C@@H]2C(=O)CCCC[C@@H]2N1S(=O)(=O)c1ccc(C)cc1 (racemic) | – | – | – | 39 | – | 15 | > 200 | –
Cl.Cl.Fc1cccc([C@@H]2CN(Cc3ccccc3)[C@@H]3CCCCCN[C@H]32)c1 (racemic) | – | – | – | 61 | – | 98 | < 50 | 11
O=C1CCCC[C@@H]2[C@H]1[C@@H](c1ccccc1)CN2Cc1ccccc1 (racemic) | – | – | – | 4 | – | 38 | – | –
O=C(O)[C@@H]1C[C@H]2[C@@H](O)CCC[C@H]2N1 (racemic) | – | – | – | 12 | – | – | – | –
CC(C)(C)OC(=O)N1CC[C@@H]2NC[C@H](c3ccccc3)[C@H]2C(=O)C1.Cl (racemic) | – | – | – | 47 | – | 48 | > 150 | 97
CCOC(=O)[C@H](C)N1CC[C@H]2C(=O)CCCC[C@@H]21 | – | – | – | 83 | – | – | – | –
